Reference: ChEMBL document CHEMBL3286116, “Synthesis, biological evaluation and structure-activity correlation study of a series of imidazol-based compounds as Candida albicans inhibitors” (Eur J Med Chem, 2014)
Converted amounts (≈) assume the structure as drawn.

Assays:
Type in all cases: functional
Candida parapsilosis [1] = experiment: Antifungal activity against Candida parapsilosis DSM 11224 after 48 hrs by CLSI broth microdilution method; details: Lodderomyces parapsilosis, DSM 11224, 48 h
In short: (§1)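 Yeast CLSI broth microdilution (M27-A3). Compounds dissolved in DMSO at 100× the top test concentration, then diluted as serial two-fold dilutions in RPMI 1640 to final 0.125–64. Inoculum was 1.0–1.5 × 10^3 cells mL−1, incubated at 35 °C and read for growth at 48 h. MIC is the lowest concentration giving ≥50% growth inhibition versus growth control. Reported as the median of five replicates and as the geometric mean.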

[2] = tested on: Trichophyton mentagrophytes; experiment: Antifungal activity against Trichophyton mentagrophytes DSM 4870 after 72 hrs by CLSI broth microdilution method; details: DSM 4870, 72 h
In short: (§2)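 Dermatophytes tested by CLSI broth microdilution for filamentous fungi (M38-A2). Serial two-fold dilutions of DMSO-dissolved compound in RPMI 1640, final 0.125–64. Inoculum was 0.4–5 × 10^4 CFU mL−1, incubated at 35 °C and read at 72 h. MIC80 is the lowest concentration giving ≥80% growth inhibition versus growth control. Median of five replicates, plus geometric mean.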

Pichia kudriavzevii [3] = experiment: Antifungal activity against Candida krusei PMC 0613 after 48 hrs by CLSI broth microdilution method; details: PMC 0613, 48 h; in short: as §1
Nakaseomyces glabratus [4] = experiment: Antifungal activity against Candida glabrata PMC 0850R after 48 hrs by CLSI broth microdilution method; in short: as §1
Nakaseomyces glabratus [5] = experiment: Antifungal activity against Candida glabrata PMC 0852R after 48 hrs by CLSI broth microdilution method; in short: as §1
Nannizzia gypsea [6] = experiment: Antifungal activity against Microsporum gypseum DSM 3824 after 72 hrs by CLSI broth microdilution method; details: DSM 3824, 72 h; in short: as §2
[7] = tested on: Trichophyton mentagrophytes; experiment: Antifungal activity against Trichophyton mentagrophytes PMC 6509 after 72 hrs by CLSI broth microdilution method; details: PMC 6509, 72 h; in short: as §2
Cryptococcus neoformans [8] = experiment: Antifungal activity against Cryptococcus neoformans PMC 2123 after 72 hrs by CLSI broth microdilution method; details: PMC 2123, 72 h
In short: (§3)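 Cryptococcus neoformans tested by CLSI broth microdilution in RPMI 1640, with serial two-fold dilutions from DMSO stocks at 100× the top concentration, final 0.125–64. Inoculum was 1.0–1.5 × 10^3 cells mL−1 at 35 °C, with growth read at 72 h. MIC is the lowest concentration with ≥50% growth inhibition versus control. Median of five replicates, plus geometric mean.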

Cryptococcus neoformans [9] = experiment: Antifungal activity against Cryptococcus neoformans PMC 2111 after 72 hrs by CLSI broth microdilution method; details: PMC 2111, 72 h; in short: as §3
Candida parapsilosis [10] = experiment: Antifungal activity against Candida parapsilosis ATCC 22019 after 48 hrs by CLSI broth microdilution method; details: Lodderomyces parapsilosis, ATCC 22019, 48 h; in short: as §1
Candida albicans [11] = experiment: Antifungal activity against Candida albicans PMC 1041R after 48 hrs by CLSI broth microdilution method; in short: as §1
Cryptococcus neoformans [12] = experiment: Antifungal activity against Cryptococcus neoformans DSM 11959 after 72 hrs by CLSI broth microdilution method; details: DSM 11959, 72 h; in short: as §3
Cryptococcus neoformans [13] = experiment: Antifungal activity against Cryptococcus neoformans PMC 2115 after 72 hrs by CLSI broth microdilution method; details: PMC 2115, 72 h; in short: as §3
Nannizzia gypsea [14] = experiment: Antifungal activity against Microsporum gypseum PMC 7331 after 72 hrs by CLSI broth microdilution method; details: PMC 7331, 72 h; in short: as §2
Candida albicans [15] = experiment: Antifungal activity against Candida albicans PMC 1040R after 48 hrs by CLSI broth microdilution method; in short: as §1
Candida albicans [16] = experiment: Antifungal activity against Candida albicans ATCC 90028 after 48 hrs by CLSI broth microdilution method; details: ATCC 90028, 48 h; in short: as §1
Candida albicans [17] = experiment: Antifungal activity against Candida albicans ATCC 76615 after 48 hrs by CLSI broth microdilution method; details: ATCC 76615, 48 h; in short: as §1
Candida tropicalis [18] = experiment: Antifungal activity against Candida tropicalis PMC 0910 after 48 hrs by CLSI broth microdilution method; details: PMC 0910, 48 h; in short: as §1
[19] = tested on: Trichophyton mentagrophytes; experiment: Antifungal activity against Trichophyton mentagrophytes PMC 6531 after 72 hrs by CLSI broth microdilution method; details: PMC 6531, 72 h; in short: as §2
[20] = tested on: Trichophyton mentagrophytes; experiment: Antifungal activity against Trichophyton mentagrophytes PMC 6552 after 72 hrs by CLSI broth microdilution method; details: PMC 6552, 72 h; in short: as §2
Cryptococcus neoformans [21] = experiment: Antifungal activity against Cryptococcus neoformans PMC 2103 after 72 hrs by CLSI broth microdilution method; details: PMC 2103, 72 h; in short: as §3
Cryptococcus neoformans [22] = experiment: Antifungal activity against Cryptococcus neoformans PMC 2102 after 72 hrs by CLSI broth microdilution method; details: PMC 2102, 72 h; in short: as §3
Candida albicans [23] = experiment: Antifungal activity against Candida albicans ATCC 3153 after 48 hrs by CLSI broth microdilution method; details: ATCC 3153, 48 h; in short: as §1
Candida albicans [24] = experiment: Antifungal activity against Candida albicans PMC 1042R after 48 hrs by CLSI broth microdilution method; in short: as §1
Nakaseomyces glabratus [25] = experiment: Antifungal activity against Candida glabrata PMC 0807 after 48 hrs by CLSI broth microdilution method; details: PMC 0807, 48 h; in short: as §1
Pichia kudriavzevii [26] = experiment: Antifungal activity against Candida krusei DSM 6128 after 48 hrs by CLSI broth microdilution method; details: DSM 6128, 48 h; in short: as §1
[27] = tested on: Trichophyton mentagrophytes; experiment: Antifungal activity against Trichophyton mentagrophytes PMC 6515 after 72 hrs by CLSI broth microdilution method; details: PMC 6515, 72 h; in short: as §2
Candida albicans [28] = experiment: Antifungal activity against Candida albicans ATCC 10261 after 48 hrs by CLSI broth microdilution method; details: ATCC 10261, 48 h; in short: as §1
Candida tropicalis [29] = experiment: Antifungal activity against Candida tropicalis DSM 11953 after 48 hrs by CLSI broth microdilution method; details: DSM 11953, 48 h; in short: as §1
Candida albicans [30] = experiment: Antifungal activity against Candida albicans ATCC 10231 after 48 hrs by CLSI broth microdilution method; details: ATCC 10231, 48 h; in short: as §1
Candida albicans [31] = experiment: Antifungal activity against Candida albicans PMC 1011 after 48 hrs by CLSI broth microdilution method; details: PMC 1011, 48 h; in short: as §1
Nannizzia gypsea [32] = experiment: Antifungal activity against Microsporum gypseum PMC 7303 after 72 hrs by CLSI broth microdilution method; details: PMC 7303, 72 h; in short: as §2
[33] = tested on: Trichophyton mentagrophytes; experiment: Antifungal activity against Trichophyton mentagrophytes PMC 6503 after 72 hrs by CLSI broth microdilution method; details: PMC 6503, 72 h; in short: as §2
Cryptococcus neoformans [34] = experiment: Antifungal activity against Cryptococcus neoformans PMC 2136 after 72 hrs by CLSI broth microdilution method; details: PMC 2136, 72 h; in short: as §3
Candida albicans [35] = experiment: Antifungal activity against Candida albicans ATCC 20891 after 48 hrs by CLSI broth microdilution method; details: ATCC 20891, 48 h; in short: as §1
Nakaseomyces glabratus [36] = experiment: Antifungal activity against Candida glabrata PMC 0853R after 48 hrs by CLSI broth microdilution method; in short: as §1
Candida albicans [37] = experiment: Antifungal activity against Candida albicans ATCC 24433 after 48 hrs by CLSI broth microdilution method; details: ATCC 24433, 48 h; in short: as §1
Nakaseomyces glabratus [38] = experiment: Antifungal activity against Candida glabrata PMC 0805 after 48 hrs by CLSI broth microdilution method; details: PMC 0805, 48 h; in short: as §1
Cryptococcus neoformans [39] = experiment: Antifungal activity against Cryptococcus neoformans PMC 2107 after 72 hrs by CLSI broth microdilution method; details: PMC 2107, 72 h; in short: as §3
Nakaseomyces glabratus [40] = experiment: Antifungal activity against Candida glabrata PMC 0851R after 48 hrs by CLSI broth microdilution method; in short: as §1

OC(Cn1cncn1)(Cn1cncn1)c1ccc(F)cc1F [FLUCONAZOLE]
MIC50 (Candida parapsilosis [1]): 1 mg/L (≈ 3.27 µM)
MIC80 [2]: 16 mg/L (≈ 52.2 µM)
MIC50 (Pichia kudriavzevii [3]): 8 mg/L (≈ 26.1 µM)
MIC50 (Nakaseomyces glabratus [4]): 32 mg/L (≈ 104 µM)
MIC50 (Nakaseomyces glabratus [5]): 16 mg/L (≈ 52.2 µM)
MIC80 (Nannizzia gypsea [6]): 16 mg/L (≈ 52.2 µM)
MIC80 [7]: 1 mg/L (≈ 3.27 µM)
MIC50 (Cryptococcus neoformans [8]): 2 mg/L (≈ 6.53 µM)
MIC50 (Cryptococcus neoformans [9]): 1 mg/L (≈ 3.27 µM)
MIC50 (Candida parapsilosis [10]): 2 mg/L (≈ 6.53 µM)
MIC50 (Candida albicans [11]): 32 mg/L (≈ 104 µM)
MIC50 (Cryptococcus neoformans [12]): 2 mg/L (≈ 6.53 µM)
MIC50 (Cryptococcus neoformans [13]): 4 mg/L (≈ 13.1 µM)
MIC80 (Nannizzia gypsea [14]): 16 mg/L (≈ 52.2 µM)
MIC50 (Candida albicans [15]): 512 mg/L (≈ 1670 µM)
MIC50 (Candida albicans [16]): 0.5 mg/L (≈ 1.63 µM)
MIC50 (Candida albicans [17]): 0.5 mg/L (≈ 1.63 µM)
MIC50 (Candida tropicalis [18]): 4 mg/L (≈ 13.1 µM)
MIC80 [19]: 4 mg/L (≈ 13.1 µM)
MIC80 [20]: 8 mg/L (≈ 26.1 µM)
MIC50 (Cryptococcus neoformans [21]): 2 mg/L (≈ 6.53 µM)
MIC50 (Cryptococcus neoformans [22]): 4 mg/L (≈ 13.1 µM)
MIC50 (Candida albicans [23]): 16 mg/L (≈ 52.2 µM)
MIC50 (Candida albicans [24]): 16 mg/L (≈ 52.2 µM)
MIC50 (Nakaseomyces glabratus [25]): 16 mg/L (≈ 52.2 µM)
MIC50 (Pichia kudriavzevii [26]): 16 mg/L (≈ 52.2 µM)
MIC80 [27]: 8 mg/L (≈ 26.1 µM)
MIC50 (Candida albicans [28]): 4 mg/L (≈ 13.1 µM)
MIC50 (Candida tropicalis [29]): 1 mg/L (≈ 3.27 µM)
MIC50 (Candida albicans [30]): 2 mg/L (≈ 6.53 µM)
MIC50 (Candida albicans [31]): 0.25 mg/L (≈ 0.816 µM)
MIC80 (Nannizzia gypsea [32]): 16 mg/L (≈ 52.2 µM)
MIC80 [33]: 2 mg/L (≈ 6.53 µM)
MIC50 (Cryptococcus neoformans [34]): 2 mg/L (≈ 6.53 µM)
MIC50 (Candida albicans [35]): 1 mg/L (≈ 3.27 µM)
MIC50 (Nakaseomyces glabratus [36]): 32 mg/L (≈ 104 µM)
MIC50 (Candida albicans [37]): 0.5 mg/L (≈ 1.63 µM)
MIC50 (Nakaseomyces glabratus [38]): 1 mg/L (≈ 3.27 µM)
MIC50 (Cryptococcus neoformans [39]): 1 mg/L (≈ 3.27 µM)
MIC50 (Nakaseomyces glabratus [40]): 128 mg/L (≈ 418 µM)
